Test results taken from ChEMBL document CHEMBL2040844, “Anthranilic acid-based diamides derivatives incorporating aryl-isoxazoline pharmacophore as potential anticancer agents: design, synthesis and biological evaluation” (Eur J Med Chem, 2012).

Tests used:
[1] = system: MCF7; test: Cytotoxicity against human MCF7 cells after 72 hrs by MTT assay; assay type: functional, cell-based; settings: MCF7, 72 h
How it was run: (§1)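 MTT assay. Cells were seeded at 2 × 10⁴ per well, grown to subconfluence, then exposed to serial dilutions of compound in test medium for 72 h at 37 °C in humidified 5% CO₂. MTT was added for 4 h, formazan was dissolved in DMSO, and absorbance was read at 570 nm. IC50 values were derived from dose-response. Triplicate wells, three independent experiments; 5-FU served as positive control.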

[2] = system: BGC-823; test: Cytotoxicity against human BGC823 cells after 72 hrs by MTT assay; assay type: functional, cell-based; settings: BGC-823, 72 h; how it was run: as §1
[3] = system: NCI-H460; test: Cytotoxicity against human NCI-H460 cells after 72 hrs by MTT assay; assay type: functional, cell-based; settings: NCI-H460, 72 h; how it was run: as §1
[4] = system: HepG2; test: Cytotoxicity against human HepG2 cells after 72 hrs by MTT assay; assay type: functional, cell-based; settings: HepG2, 72 h; how it was run: as §1
[5] = system: SGC-7901; test: Growth inhibition of human SGC7901 cells at 40 ug/ml after 72 hrs by MTT assay; assay type: functional; settings: SGC-7901, 72 h, read-out: GI
How it was run: (§2)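 Single-concentration screen at 40 µg/mL, reported as % cell growth inhibition. Cells were seeded at 2 × 10⁴ per well, grown to subconfluence, then treated for 72 h at 37 °C in humidified 5% CO₂. MTT was added for 4 h, formazan was dissolved in DMSO, and absorbance was read at 570 nm. Triplicate wells, three independent experiments; 5-FU served as positive control.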

[6] = system: BGC-823; test: Growth inhibition of human BGC823 cells at 40 ug/ml after 72 hrs by MTT assay; assay type: functional; settings: BGC-823, 72 h, read-out: GI; how it was run: as §2
[7] = system: NCI-H460; test: Growth inhibition of human NCI-H460 cells at 40 ug/ml after 72 hrs by MTT assay; assay type: functional; settings: NCI-H460, 72 h, read-out: GI; how it was run: as §2
[8] = system: HepG2; test: Growth inhibition of human HepG2 cells at 40 ug/ml after 72 hrs by MTT assay; assay type: functional; settings: HepG2, 72 h, read-out: GI; how it was run: as §2
[9] = system: SGC-7901; test: Cytotoxicity against human SGC7901 cells after 72 hrs by MTT assay; assay type: functional, cell-based; settings: SGC-7901, 72 h; how it was run: as §1
[10] = system: MCF7; test: Growth inhibition of human MCF7 cells at 40 ug/ml after 72 hrs by MTT assay; assay type: functional; settings: MCF7, 72 h, read-out: GI; how it was run: as §2

Structure (SMILES)	IC50 [1] [µM]	IC50 [2] [µM]	IC50 [3] [µM]	IC50 [4] [µM]	inhibition of growth at 40 µg/mL [5] [%]	inhibition of growth at 40 µg/mL [6] [%]	inhibition of growth at 40 µg/mL [7] [%]	inhibition of growth at 40 µg/mL [8] [%]	IC50 [9] [µM]	inhibition of growth at 40 µg/mL [10] [%]
O=c1[nH]cc(F)c(=O)[nH]1 [FLUOROURACIL]	12.5	4.5	2.4	4.8	80.8	85.7	89.7	81.3	6.3	80.4
CC(C)NC(=O)c1ccccc1NC(=O)C1CC(c2ccc(F)cc2)=NO1 (stereo not given)					10.3	21.5	0	0		0
Cc1cc(Cl)cc(C(=O)Nc2ccccc2)c1NC(=O)C1CC(c2ccc(F)cc2)=NO1 (stereo not given)					11.6	26.4	0	5.1		17
COc1cc(C2=NOC(c3nc4c(C)cc(Cl)cc4c(=O)o3)C2)cc(OC)c1OC (stereo not given)	> 100	> 100	> 100	> 100	0	0	0	16.5	> 100	12.4
Cc1cc(Cl)cc2c(=O)oc(C3CC(c4ccc(F)cc4)=NO3)nc12 (stereo not given)	51.9	34.9	35.8	53.4	42.7	72.1	64.6	38.9	53.4	54.7
CNC(=O)c1cc(Cl)cc(C)c1NC(=O)C1CC(c2ccc(Cl)cc2)=NO1 (stereo not given)	> 100	> 100	> 100	> 100	24.6	13.2	0	18.7	> 100	22.6
CCCNC(=O)c1cc(Cl)cc(C)c1NC(=O)C1CC(c2ccc(F)cc2)=NO1 (stereo not given)	> 100	> 100	> 100	> 100	30.5	23.5	20	29.1	> 100	33
CCCNC(=O)c1cc(Cl)cc(C)c1NC(=O)C1CC(c2cc(OC)c(OC)c(OC)c2)=NO1 (stereo not given)	> 100	> 100	> 100	> 100	15.4	28	9.5	21.1	> 100	29.1
CCN(CC)C(=O)c1cc(Cl)cc(C)c1NC(=O)C1CC(c2ccc(F)cc2)=NO1 (stereo not given)	> 100	> 100	> 100	> 100	15.8	36.4	10	18.2	> 100	14.4
CNC(=O)c1cc(Cl)cc(C)c1NC(=O)C1CC(c2ccc(F)cc2)=NO1 (stereo not given)	> 100	> 100	50.3	> 100	12.8	14.6	42.9	26.7	> 100	40.8
Cc1cc(Cl)cc(C(=O)NC(C)C)c1NC(=O)C1CC(c2ccc(Cl)cc2)=NO1 (stereo not given)					24.2	38.7	10.3	12.3		3.9
Cc1cc(Cl)cc(C(=O)NC(C)C)c1NC(=O)C1CC(c2ccc(F)cc2)=NO1 (stereo not given)					17.2	0	0	13.6		4.8
CNC(=O)c1cc(Cl)cc(C)c1NC(=O)C1CC(c2cc(OC)c(OC)c(OC)c2)=NO1 (stereo not given)	> 100	54.1	> 100	67.6	27.3	34.1	5.5	30.6	65.5	26.1
